Reference: ChEMBL document CHEMBL2150942, “Synthesis and antibacterial activity of novel 1,3-diphenyl-1H-pyrazoles functionalized with phenylalanine-derived rhodanines” (Eur J Med Chem, 2012)
In brackets after ≈: the same amount, converted by molar mass.

Experiments:
[1] = tested on: Staphylococcus aureus; test: Antibacterial activity against methicillin-resistant Staphylococcus aureus CCARM 3167 after 20 hrs by two fold serial dilution assay; type: functional; conditions: CCARM 3167, 20 h
[2] = tested on: Staphylococcus aureus; test: Antibacterial activity against methicillin-resistant Staphylococcus aureus CCARM 3506 after 20 hrs by two fold serial dilution assay; type: functional; conditions: CCARM 3506, 20 h
[3] = tested on: Staphylococcus aureus; test: Antibacterial activity against quinolone-resistant Staphylococcus aureus CCARM 3505 after 20 hrs by two fold serial dilution assay; type: functional; conditions: CCARM 3505, 20 h
[4] = tested on: Staphylococcus aureus; test: Antibacterial activity against Staphylococcus aureus RN4220 after 20 hrs by two fold serial dilution assay; type: functional; conditions: RN4220, 20 h
[5] = tested on: Staphylococcus aureus; test: Antibacterial activity against Staphylococcus aureus KCTC 503 after 20 hrs by two fold serial dilution assay; type: functional; conditions: KCTC 503, 20 h
[6] = tested on: Staphylococcus aureus; test: Antibacterial activity against quinolone-resistant Staphylococcus aureus CCARM 3519 after 20 hrs by two fold serial dilution assay; type: functional; conditions: CCARM 3519, 20 h
[7] = tested on: Escherichia coli; test: Antibacterial activity against Escherichia coli CCARM 1924 after 20 hrs by two fold serial dilution assay; type: functional; conditions: CCARM 1924, 20 h
[8] = tested on: Escherichia coli; test: Antibacterial activity against Escherichia coli CCARM 1356 after 20 hrs by two fold serial dilution assay; type: functional; conditions: CCARM 1356, 20 h
[9] = tested on: Staphylococcus aureus; test: Ratio of norfloxacin MIC to compound MIC for methicillin-resistant Staphylococcus aureus CCARM 3167; type: functional
[10] = tested on: Staphylococcus aureus; test: Ratio of norfloxacin MIC to compound MIC for methicillin-resistant Staphylococcus aureus CCARM 3506; type: functional
[11] = tested on: HeLa; test: Cytotoxicity against human HeLa cells assessed as decrease in cell viability at 1 ug/mL after 48 hrs by MTT assay; type: cell-based
How it was run: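 HeLa cells (DMEM, 10% FBS, antibiotics, 37 °C, 5% CO₂) were seeded at about 1 × 10⁴ cells/well, left overnight, then exposed to compound for 48 h. Viability was read by MTT (5 mg/ml stock, 4 h), with formazan dissolved in DMSO and absorbance taken at 570 nm. Assay performed four times.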

[12] = tested on: HeLa; test: Cytotoxicity against human HeLa cells after 48 hrs by MTT assay; type: cell-based
How it was run: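 HeLa cells grown in DMEM with 10% FBS and penicillin-streptomycin at 37 °C in 5% CO₂, passaged three times. About 1 × 10⁴ cells/well were seeded and attached overnight, then given a range of compound concentrations for 48 h. MTT (5 mg/ml stock) was added for 4 h, formazan dissolved in DMSO, and OD read at 570 nm. Run four times; IC50 was the concentration giving 50% growth inhibition.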

Structure (SMILES) | MIC [1] | MIC [2] | MIC [3] | MIC [4] | MIC [5] | MIC [6] | MIC [7] | MIC [8] | Ratio [9] | Ratio [10] | Activity [11] | IC50 [12]
O=C(O)[C@@H](Cc1ccccc1)N1C(=O)/C(=C/c2cn(-c3ccccc3)nc2-c2ccc(Cl)cc2)SC1=S | 2 µg/mL (≈ 3.66 µM) | 2 µg/mL (≈ 3.66 µM) | 2 µg/mL (≈ 3.66 µM) | 2 µg/mL (≈ 3.66 µM) | 2 µg/mL (≈ 3.66 µM) | 2 µg/mL (≈ 3.66 µM) | > 64 µg/mL | > 64 µg/mL | – | – | – | –
O=C(O)[C@@H](Cc1ccccc1)N1C(=O)/C(=C/c2cn(-c3ccccc3)nc2-c2ccc(Cl)cc2Cl)SC1=S | 1 µg/mL (≈ 1.72 µM) | 1 µg/mL (≈ 1.72 µM) | 2 µg/mL (≈ 3.45 µM) | 2 µg/mL (≈ 3.45 µM) | 2 µg/mL (≈ 3.45 µM) | 1 µg/mL (≈ 1.72 µM) | > 64 µg/mL | > 64 µg/mL | 8 | 4 | – | –
Cc1ccc(-c2nn(-c3ccccc3)cc2/C=C2\SC(=S)N([C@H](Cc3ccccc3)C(=O)O)C2=O)c(C)c1 | 2 µg/mL (≈ 3.71 µM) | 2 µg/mL (≈ 3.71 µM) | 2 µg/mL (≈ 3.71 µM) | 2 µg/mL (≈ 3.71 µM) | 2 µg/mL (≈ 3.71 µM) | 1 µg/mL (≈ 1.85 µM) | > 64 µg/mL | > 64 µg/mL | – | – | – | –
Cc1ccc(-c2nn(-c3ccccc3)cc2/C=C2\SC(=S)N([C@H](Cc3ccccc3)C(=O)O)C2=O)cc1 | 1 µg/mL (≈ 1.9 µM) | 1 µg/mL (≈ 1.9 µM) | 1 µg/mL (≈ 1.9 µM) | 2 µg/mL (≈ 3.8 µM) | 1 µg/mL (≈ 1.9 µM) | 1 µg/mL (≈ 1.9 µM) | > 64 µg/mL | > 64 µg/mL | 8 | 4 | Non-toxic | 20.2 µg/mL (≈ 38.4 µM)
O=C(O)[C@@H](Cc1ccccc1)N1C(=O)/C(=C/c2cn(-c3ccccc3)nc2-c2ccccc2)SC1=S | 4 µg/mL (≈ 7.82 µM) | 4 µg/mL (≈ 7.82 µM) | 4 µg/mL (≈ 7.82 µM) | 2 µg/mL (≈ 3.91 µM) | 8 µg/mL (≈ 15.6 µM) | 4 µg/mL (≈ 7.82 µM) | > 64 µg/mL | > 64 µg/mL | – | – | – | –
O=C(O)[C@@H](Cc1ccccc1)N1C(=O)/C(=C/c2cn(-c3ccccc3)nc2-c2cccc(Br)c2)SC1=S | 4 µg/mL (≈ 6.77 µM) | 4 µg/mL (≈ 6.77 µM) | 4 µg/mL (≈ 6.77 µM) | 2 µg/mL (≈ 3.39 µM) | 8 µg/mL (≈ 13.5 µM) | 4 µg/mL (≈ 6.77 µM) | > 64 µg/mL | > 64 µg/mL | – | – | – | –
O=C(O)[C@@H](Cc1ccccc1)N1C(=O)/C(=C/c2cn(-c3ccccc3)nc2-c2ccc(F)cc2)SC1=S | 1 µg/mL (≈ 1.89 µM) | 1 µg/mL (≈ 1.89 µM) | 1 µg/mL (≈ 1.89 µM) | 4 µg/mL (≈ 7.55 µM) | 16 µg/mL (≈ 30.2 µM) | 1 µg/mL (≈ 1.89 µM) | > 64 µg/mL | > 64 µg/mL | 8 | 4 | – | –
O=C(O)[C@@H](Cc1ccccc1)N1C(=O)/C(=C/c2cn(-c3ccccc3)nc2-c2ccc(Br)cc2)SC1=S | 1 µg/mL (≈ 1.69 µM) | 1 µg/mL (≈ 1.69 µM) | 1 µg/mL (≈ 1.69 µM) | 4 µg/mL (≈ 6.77 µM) | 16 µg/mL (≈ 27.1 µM) | 16 µg/mL (≈ 27.1 µM) | > 64 µg/mL | > 64 µg/mL | 8 | 4 | – | –
O=C(O)[C@@H](Cc1ccccc1)N1C(=O)/C(=C/c2cn(-c3ccccc3)nc2-c2ccc3ccccc3c2)SC1=S | 16 µg/mL (≈ 28.5 µM) | 16 µg/mL (≈ 28.5 µM) | 16 µg/mL (≈ 28.5 µM) | 2 µg/mL (≈ 3.56 µM) | 16 µg/mL (≈ 28.5 µM) | 16 µg/mL (≈ 28.5 µM) | > 64 µg/mL | > 64 µg/mL | – | – | – | –
O=C(O)[C@@H](Cc1ccccc1)N1C(=O)/C(=C/c2cn(-c3ccccc3)nc2-c2ccc([N+](=O)[O-])cc2)SC1=S | 1 µg/mL (≈ 1.8 µM) | 1 µg/mL (≈ 1.8 µM) | 1 µg/mL (≈ 1.8 µM) | 4 µg/mL (≈ 7.19 µM) | 16 µg/mL (≈ 28.7 µM) | 1 µg/mL (≈ 1.8 µM) | > 64 µg/mL | > 64 µg/mL | 8 | 4 | – | –
COc1ccccc1-c1nn(-c2ccccc2)cc1/C=C1\SC(=S)N([C@H](Cc2ccccc2)C(=O)O)C1=O | 16 µg/mL (≈ 29.5 µM) | 16 µg/mL (≈ 29.5 µM) | 16 µg/mL (≈ 29.5 µM) | 2 µg/mL (≈ 3.69 µM) | 16 µg/mL (≈ 29.5 µM) | 16 µg/mL (≈ 29.5 µM) | > 64 µg/mL | > 64 µg/mL | – | – | – | –
COc1ccc(-c2nn(-c3ccccc3)cc2/C=C2\SC(=S)N([C@H](Cc3ccccc3)C(=O)O)C2=O)cc1 | 4 µg/mL (≈ 7.38 µM) | 4 µg/mL (≈ 7.38 µM) | 4 µg/mL (≈ 7.38 µM) | 4 µg/mL (≈ 7.38 µM) | 16 µg/mL (≈ 29.5 µM) | 8 µg/mL (≈ 14.8 µM) | > 64 µg/mL | > 64 µg/mL | – | – | – | –
O=C(O)[C@@H](Cc1ccccc1)N1C(=O)/C(=C/c2cn(-c3ccccc3)nc2-c2ccccc2Cl)SC1=S | 1 µg/mL (≈ 1.83 µM) | 1 µg/mL (≈ 1.83 µM) | 2 µg/mL (≈ 3.66 µM) | 2 µg/mL (≈ 3.66 µM) | 2 µg/mL (≈ 3.66 µM) | 1 µg/mL (≈ 1.83 µM) | > 64 µg/mL | > 64 µg/mL | 8 | 4 | Non-toxic | 30.2 µg/mL (≈ 55.4 µM)
COc1cccc(-c2nn(-c3ccccc3)cc2/C=C2\SC(=S)N([C@H](Cc3ccccc3)C(=O)O)C2=O)c1 | 16 µg/mL (≈ 29.5 µM) | 16 µg/mL (≈ 29.5 µM) | 16 µg/mL (≈ 29.5 µM) | 4 µg/mL (≈ 7.38 µM) | 16 µg/mL (≈ 29.5 µM) | 16 µg/mL (≈ 29.5 µM) | > 64 µg/mL | > 64 µg/mL | – | – | – | –
O=C(O)[C@@H](Cc1ccccc1)N1C(=O)/C(=C/c2cn(-c3ccccc3)nc2-c2ccccc2F)SC1=S | 4 µg/mL (≈ 7.55 µM) | 4 µg/mL (≈ 7.55 µM) | 2 µg/mL (≈ 3.78 µM) | 4 µg/mL (≈ 7.55 µM) | 16 µg/mL (≈ 30.2 µM) | 4 µg/mL (≈ 7.55 µM) | > 64 µg/mL | > 64 µg/mL | – | – | – | –
CCn1cc(C(=O)O)c(=O)c2cc(F)c(N3CCNCC3)cc21 [NORFLOXACIN] | 8 µg/mL (≈ 25.1 µM) | 4 µg/mL (≈ 12.5 µM) | > 64 µg/mL | 2 µg/mL (≈ 6.26 µM) | 2 µg/mL (≈ 6.26 µM) | > 64 µg/mL | 16 µg/mL (≈ 50.1 µM) | 16 µg/mL (≈ 50.1 µM) | – | – | – | –
Cc1onc(-c2ccccc2)c1C(=O)N[C@@H]1C(=O)N2[C@@H]1SC(C)(C)[C@@H]2C(=O)O [OXACILLIN] | > 64 µg/mL | > 64 µg/mL | 1 µg/mL (≈ 2.49 µM) | 1 µg/mL (≈ 2.49 µM) | 1 µg/mL (≈ 2.49 µM) | 1 µg/mL (≈ 2.49 µM) | > 64 µg/mL | > 64 µg/mL | – | – | – | –
